ChEMBL document CHEMBL1122743, “Structure-activity relationship study of the inhibition of adrenal cortical 11 beta-hydroxylase by new metyrapone analogues” (J Med Chem, 1984)
pIC50: −log10 of the molar value.

Target: T1, Cytochrome P450 11B1, mitochondrial (Bos taurus, UniProt P15150)
T1 sequence (P15150 whole entry): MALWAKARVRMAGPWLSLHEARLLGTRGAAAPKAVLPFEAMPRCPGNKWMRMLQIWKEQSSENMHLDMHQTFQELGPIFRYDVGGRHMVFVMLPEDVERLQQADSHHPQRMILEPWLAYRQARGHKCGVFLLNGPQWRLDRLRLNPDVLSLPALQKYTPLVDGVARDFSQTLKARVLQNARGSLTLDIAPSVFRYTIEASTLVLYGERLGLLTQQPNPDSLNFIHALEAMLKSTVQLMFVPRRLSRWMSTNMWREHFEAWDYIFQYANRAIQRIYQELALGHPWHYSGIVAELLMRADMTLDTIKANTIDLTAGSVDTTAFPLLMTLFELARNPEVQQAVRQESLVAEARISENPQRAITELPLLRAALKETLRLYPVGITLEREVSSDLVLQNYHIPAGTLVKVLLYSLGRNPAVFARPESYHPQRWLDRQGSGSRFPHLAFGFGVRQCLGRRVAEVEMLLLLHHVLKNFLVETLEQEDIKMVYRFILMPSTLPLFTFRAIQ
Test: Evaluated for inhibition of bovine adrenal cortical mitochondrial 11 beta-hydroxylase
Type: functional
In short: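 Crude lyophilized, defatted adrenal cortical mitochondria (300 µg) plus 15.0 µM purified adrenodoxin, in 0.50 mL of 50 mM potassium phosphate pH 7.40. Additions: 200 µM DOC with [3H]DOC tracer, 16 mM MgCl2, 4.6% propylene glycol, inhibitor (final 1% ethanol). Preincubated 5 min at 37 °C, then started with 1.5 mM NADPH. Products extracted into CH2Cl2, separated by TLC, counted by scintillation. Percent inhibition versus 1% ethanol controls; duplicates.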

| Compound | pIC50 |
| --- | --- |
| CC(C)(c1cccnc1)C(Cl)c1cccnc1 (stereo not given) | 5.14 |
| CC(C(=O)c1ccccc1)c1cccnc1 (stereo not given) | 5.11 |
| CC(C)(c1cccnc1)C(O)c1ccccc1 (stereo not given) | 5.82 |
| CC(C)(c1cccnc1)C(N)c1cccnc1 (stereo not given) | < 3.00 |
| CC(C)(C(=NO)c1cccnc1)c1cccnc1 | 5.32 |
| CC(=O)NC(c1cccnc1)C(C)(C)c1cccnc1 (stereo not given) | 4.06 |
| CC(C)(C(=O)c1cccnc1)c1cccnc1 [METYRAPONE] | 5.11 |

Now from value to compound:

| pIC50 | Compound |
| --- | --- |
| 5.48 | CC(C)(C(=O)c1ccccc1)c1cccnc1 |
| 6.18 | CC(C)(Cc1ccccc1)c1cccnc1 |
| 5.58 | CC(C)(Cc1cccnc1)c1cccnc1 |
| 5.14 | COC(c1cccnc1)C(C)(C)c1cccnc1 (stereo not given) |
| 5.27 | CC(C)(c1cccnc1)C(I)c1cccnc1 (stereo not given) |
| 5.79 | CC(C)(c1cccnc1)C(Cl)c1ccccc1 (stereo not given) |
| 3.80 | O=C(Cc1cccnc1)c1ccccc1 |
| 5.15 | CC(C)(c1cccnc1)C(O)c1cccnc1 (stereo not given) [METYRAPOL] |
